Experimental data published in ChEMBL document CHEMBL4376807, “Hydroxamic Acid Derivatives of β-Carboline/Hydroxycinnamic Acid Hybrids Inducing Apoptosis and Autophagy through the PI3K/Akt/mTOR Pathways” (J Nat Prod, 2019).
Active and inactive are the calls of the source. No cut-off for these calls is given here.

Legend:
Bel-7402 [1] = test: Induction of autophagy in human Bel7402 cells assessed as accumulation of autophagic vacuoles at 5 uM after 24 hrs by acridine orange staining based fluorescence microscopic method; type: functional, cell-based
Outline: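 Bel7402 cells (10 000) cultured overnight, then exposed to compound at 1.0 or 5.0 μM, or vehicle. Stained with 1 mg/mL acridine orange for 15−20 min, then dye removed. Red versus green fluorescence viewed by fluorescence microscopy at 400×. Representative images from three independent experiments.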

Bel-7402 [2] = test: Induction of autophagy in human Bel7402 cells assessed as upregulation of LC3-2 level at 5 uM after 24 to 72 hrs by Western blot analysis; type: functional, cell-based
Outline: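 Bel7402 cells (1.5 × 10^5/mL) exposed to compound at indicated doses, or vehicle, for 24 or 72 h. Lysates (0.05 mg/lane) separated on 12% SDS-PAGE, blotted to nitrocellulose, blocked in 5% milk. Probed with anti-LC3, anti-p62 and anti-beclin-1, HRP secondary, chemiluminescent detection. Levels quantified relative to β-actin; three separate assays, mean ± SD.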

Bel-7402 [3] = test: Induction of apoptosis in human Bel7402 cells assessed as annexin-V positive cells at 5 uM after 72 hrs by Annexin-V/PI staining based flow cytometry relative to control; type: functional
Outline: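 Bel7402 cells (10 000) cultured overnight, then exposed to compound at 1.0 or 5.0 μM, or vehicle, for 72 h. Harvested, stained with annexin-V APC and 7-AAD for 15 min. Apoptotic percentage measured by flow cytometry (APC ex 633/em 660 nm; 7-AAD ex 488/em 647 nm). Three separate assays, mean ± SD.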

Bel-7402 [4] = test: Induction of apoptosis in human Bel7402 cells assessed as increase in cleaved PARP level at 5 uM after 72 hrs by Western blot analysis; type: functional, cell-based
Outline: (§1)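 Subconfluent Bel7402 cells (1.5 × 10^5/mL) exposed to vehicle or compound for 72 h, then lysed. Lysates (0.05 mg/lane) run on 12% SDS-PAGE, transferred to nitrocellulose, blocked in 5% nonfat milk. Probed for Bax, Bcl-2, cleaved caspase-3 and cleaved PARP, with HRP secondary and chemiluminescence. Levels normalized to β-actin; three separate assays, mean ± SD.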

Bel-7402 [5] = test: Induction of apoptosis in human Bel7402 cells assessed as increase in cleaved caspase-3 level at 5 uM after 72 hrs by Western blot analysis; type: functional, cell-based; outline: as §1
Huh-7 = test: Antiproliferative activity against human HuH7 cells after 72 hrs by MTT assay; type: functional, cell-based; conditions: Huh-7, 72 h
SMMC-7721 = test: Antiproliferative activity against human SMMC7721 cells after 72 hrs by MTT assay; type: functional, cell-based; conditions: SMMC-7721, 72 h
Histone deacetylase 1 = Histone deacetylase 1 (Homo sapiens, UniProt Q13547); test: Inhibition of HDAC1 (unknown origin) using Boc-Lys (Ac)-AMC as substrate incubated for 60 mins by fluorimetric assay
Bel-7402 [6] = test: Antiproliferative activity against human Bel7402 cells after 72 hrs by MTT assay; type: functional, cell-based; conditions: Bel-7402, 72 h
HepG2 = test: Antiproliferative activity against human HepG2 cells after 72 hrs by MTT assay; type: functional, cell-based; conditions: HepG2, 72 h
Homo sapiens [7] = species on record: Homo sapiens; test: Selectivity ratio of IC50 for human HDAC3 to IC50 for human HDAC6
Outline: (§2)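 Recombinant human HDAC1, 3, 6 and 8 (fluorimetric kit) incubated with compound over a range of concentrations and Boc-Lys(Ac)-AMC substrate at 37 °C for 60 min. Reaction quenched with lysine developer; after 30 min, fluorescence read at ex 355/em 460 nm. Inhibition taken relative to control and IC50 fitted; ratios built from these IC50s.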

[8] = biological target: T1, Protein deacetylase HDAC6 (Homo sapiens, UniProt Q9UBN7); test: Inhibition of human HDAC6 using Boc-Lys (Ac)-AMC as substrate incubated for 60 mins by fluorimetric assay
T1 sequence (Q9UBN7 whole entry): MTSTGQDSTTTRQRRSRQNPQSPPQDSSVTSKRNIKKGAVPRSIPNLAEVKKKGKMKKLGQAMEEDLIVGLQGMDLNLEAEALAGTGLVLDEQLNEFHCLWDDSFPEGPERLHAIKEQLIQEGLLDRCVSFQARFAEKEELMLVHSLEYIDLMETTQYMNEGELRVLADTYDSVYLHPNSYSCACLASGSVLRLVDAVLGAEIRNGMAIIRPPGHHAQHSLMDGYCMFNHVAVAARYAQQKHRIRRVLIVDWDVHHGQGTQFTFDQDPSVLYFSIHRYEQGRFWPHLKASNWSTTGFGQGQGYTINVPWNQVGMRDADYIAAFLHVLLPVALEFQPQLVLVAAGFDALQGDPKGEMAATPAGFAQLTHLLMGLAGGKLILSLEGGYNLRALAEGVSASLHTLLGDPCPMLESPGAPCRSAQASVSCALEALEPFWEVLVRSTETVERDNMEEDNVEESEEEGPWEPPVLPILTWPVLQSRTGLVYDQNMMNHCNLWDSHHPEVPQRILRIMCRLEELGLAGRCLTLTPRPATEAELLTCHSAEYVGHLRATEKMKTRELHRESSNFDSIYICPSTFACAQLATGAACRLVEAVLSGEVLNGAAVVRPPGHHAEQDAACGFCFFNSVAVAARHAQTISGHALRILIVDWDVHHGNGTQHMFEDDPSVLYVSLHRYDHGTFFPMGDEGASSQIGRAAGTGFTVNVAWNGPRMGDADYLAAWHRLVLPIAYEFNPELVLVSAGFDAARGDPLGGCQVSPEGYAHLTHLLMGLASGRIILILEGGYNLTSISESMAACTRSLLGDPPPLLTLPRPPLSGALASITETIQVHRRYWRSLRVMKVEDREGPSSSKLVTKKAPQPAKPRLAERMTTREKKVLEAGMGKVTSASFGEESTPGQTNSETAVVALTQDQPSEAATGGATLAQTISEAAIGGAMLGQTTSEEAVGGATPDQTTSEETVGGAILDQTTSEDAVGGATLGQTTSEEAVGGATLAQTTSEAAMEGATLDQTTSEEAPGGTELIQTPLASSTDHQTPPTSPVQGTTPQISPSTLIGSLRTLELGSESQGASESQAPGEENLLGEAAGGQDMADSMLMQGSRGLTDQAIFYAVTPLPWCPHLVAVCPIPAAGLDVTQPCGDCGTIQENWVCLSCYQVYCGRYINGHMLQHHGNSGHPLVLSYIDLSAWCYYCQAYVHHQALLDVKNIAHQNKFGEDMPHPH

Histone deacetylase 8 = biological target: T2, Histone deacetylase 8 (Homo sapiens, UniProt Q9BY41); test: Inhibition of human HDAC8 using Boc-Lys (Ac)-AMC as substrate incubated for 60 mins by fluorimetric assay
T2 sequence (Q9BY41 whole entry): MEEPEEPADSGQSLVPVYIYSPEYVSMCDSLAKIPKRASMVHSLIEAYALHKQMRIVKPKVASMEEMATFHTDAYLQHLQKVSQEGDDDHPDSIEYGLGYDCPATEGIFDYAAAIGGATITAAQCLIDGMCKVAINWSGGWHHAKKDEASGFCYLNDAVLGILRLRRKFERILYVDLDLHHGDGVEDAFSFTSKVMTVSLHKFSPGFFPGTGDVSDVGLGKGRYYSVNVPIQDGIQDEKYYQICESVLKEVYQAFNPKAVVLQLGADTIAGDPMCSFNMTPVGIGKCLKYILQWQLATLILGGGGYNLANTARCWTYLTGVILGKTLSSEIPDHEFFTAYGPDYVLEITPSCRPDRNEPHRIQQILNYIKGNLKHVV

Homo sapiens [9] = species on record: Homo sapiens; test: Selectivity ratio of IC50 for HDAC1 (unknown origin) to IC50 for human HDAC6; outline: as §2
Histone deacetylase 3 = Histone deacetylase 3 (Homo sapiens, UniProt O15379); test: Inhibition of human HDAC3 using Boc-Lys (Ac)-AMC as substrate incubated for 60 mins by fluorimetric assay
[10] = Inhibition of PI3K/AKT/mTOR signaling in human Bel7402 cells assessed as reduction in AKT phosphorylation at 20 uM after 24 to 72 hrs by Western blot analysis; type: cell-based
Outline: (§3)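 Bel7402 cells (1.5 × 10^5/mL) treated 24 or 72 h. Lysates (0.05 mg/lane) run on 12% SDS-PAGE, transferred to nitrocellulose, blocked with 5% nonfat milk. Probed for phospho-Akt (Ser473), total Akt, phospho-mTOR, total mTOR and β-actin; HRP secondary, chemiluminescent detection. Bands quantified against vehicle control; mean ± SD of three separate assays.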

[11] = Inhibition of PI3K/AKT/mTOR signaling in human Bel7402 cells assessed as reduction in mTOR phosphorylation at 20 uM after 24 to 72 hrs by Western blot analysis; type: cell-based; outline: as §3
Bel-7402 [12] = test: Induction of apoptosis in human Bel7402 cells assessed as annexin-V positive cells at 20 uM after 72 hrs by […] relative to control; type: functional
Bel-7402 [13] = test: Induction of autophagy in human Bel7402 cells assessed as accumulation of autophagic vacuoles at 20 uM after 24 hrs by acridine orange staining based fluorescence microscopic method; type: functional, cell-based
Outline: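 Bel7402 cells (10 000) seeded overnight, then exposed alongside vehicle. Stained with acridine orange (1 mg/mL) for 15−20 min. Autophagic vacuoles scored by fluorescence microscopy as red versus green fluorescence at 400×. Representative images from three independent experiments.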

Histone deacetylase 1, sequence (Q13547 whole entry): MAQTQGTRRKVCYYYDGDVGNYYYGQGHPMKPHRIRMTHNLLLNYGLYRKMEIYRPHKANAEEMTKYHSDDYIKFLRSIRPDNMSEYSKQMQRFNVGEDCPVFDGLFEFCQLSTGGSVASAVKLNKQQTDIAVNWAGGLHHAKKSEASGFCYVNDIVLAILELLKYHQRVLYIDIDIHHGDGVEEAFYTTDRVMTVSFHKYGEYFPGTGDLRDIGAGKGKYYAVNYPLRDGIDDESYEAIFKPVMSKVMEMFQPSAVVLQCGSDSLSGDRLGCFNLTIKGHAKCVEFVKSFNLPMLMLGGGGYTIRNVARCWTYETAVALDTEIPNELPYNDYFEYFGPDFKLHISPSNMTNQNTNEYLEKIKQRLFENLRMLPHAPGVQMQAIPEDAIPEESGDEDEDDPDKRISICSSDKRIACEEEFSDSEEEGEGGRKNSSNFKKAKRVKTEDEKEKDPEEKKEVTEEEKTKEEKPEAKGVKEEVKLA
Histone deacetylase 3, sequence (O15379 whole entry): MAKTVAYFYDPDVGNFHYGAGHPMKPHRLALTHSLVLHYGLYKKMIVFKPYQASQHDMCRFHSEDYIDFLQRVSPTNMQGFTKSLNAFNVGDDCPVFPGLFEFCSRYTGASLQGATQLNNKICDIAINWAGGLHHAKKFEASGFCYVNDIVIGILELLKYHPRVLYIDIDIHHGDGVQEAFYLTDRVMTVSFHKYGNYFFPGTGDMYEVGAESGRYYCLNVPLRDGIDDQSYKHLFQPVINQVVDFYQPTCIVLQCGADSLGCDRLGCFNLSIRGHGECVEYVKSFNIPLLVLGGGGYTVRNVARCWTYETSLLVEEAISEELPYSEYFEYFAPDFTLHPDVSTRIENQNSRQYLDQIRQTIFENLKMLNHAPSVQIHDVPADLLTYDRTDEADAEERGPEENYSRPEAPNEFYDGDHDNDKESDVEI

Row | SMILES | IC50 (SMMC-7721) | IC50 (Histone deacetylase 1) | IC50 (Bel-7402 [6]) | IC50 (HepG2) | further results
1 | O=C(CCCCCCC(=O)Nc1ccccc1)NO [VORINOSTAT] |  |  |  |  | Activity (Bel-7402 [1]): Active; Activity (Bel-7402 [2]): Active; Activity (Bel-7402 [3]): 45.4%; Activity (Bel-7402 [4]): Active; Activity (Bel-7402 [5]): Active
2 | COc1ccc2c(c1)[nH]c1c(C)nccc12 [HARMINE] |  | > 1 µM |  |  | inhibition [10]: Active; inhibition [11]: Active; Activity (Bel-7402 [12]): 36.1%; Activity (Bel-7402 [13]): Active
3 | COc1ccc(-c2nc(NCCCOc3ccc(/C=C/C(=O)NO)cc3)cc3c2[nH]c2ccccc23)cc1 | 4.1 µM | 0.057 µM | 4 µM | 3.4 µM | 
4 | COc1ccc(-c2nc(NCCOc3ccc(/C=C/C(=O)NO)cc3)cc3c2[nH]c2ccccc23)cc1 | 6.3 µM | 0.075 µM | 5.2 µM | 5.8 µM | 

Now from value to molecule, other results behind:

Row | IC50 (SMMC-7721) | IC50 (Histone deacetylase 1) | IC50 (Bel-7402 [6]) | IC50 (HepG2) | SMILES | further results
5 | 7.1 µM | 0.061 µM | 4.6 µM | 5.3 µM | COc1ccc(-c2nc(NCCCCOc3ccc(/C=C/C(=O)NO)cc3OC)cc3c2[nH]c2ccccc23)cc1 | IC50 (Huh-7): 6.2 µM
6 | 4 µM | 0.032 µM | 1.8 µM | 4.8 µM | COc1ccc(-c2nc(NCCOc3ccc(/C=C/C(=O)NO)cc3OC)cc3c2[nH]c2ccccc23)cc1 | Ratio IC50 (Homo sapiens [7]): 7 to 11; IC50 (Huh-7): 2.8 µM; IC50 [8]: 0.017 µM; IC50 (Histone deacetylase 8): > 1 µM; Ratio IC50 (Homo sapiens [9]): 2; IC50 (Histone deacetylase 3): 0.125 µM
7 | > 12.5 µM | 0.125 µM | 8.9 µM | 9.5 µM | COc1ccc(-c2nc(NCCCCOc3ccc(/C=C/C(=O)NO)cc3)cc3c2[nH]c2ccccc23)cc1 | 
